# This is a sample that favours compounds with a hit; in the whole collection about 9.3% have one here.
# D1 mod: allosterically modulates the human D1 dopamine receptor; 5.9% of 58,000 active; B-score at 10 µM; HEK293 D1, CRE-luciferase, dopamine EC30 potentiation; actives deviate in either direction;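 active = luminescence count or its row- and column-corrected plate score outside the 99.7% band of the plate's sample wells, on either side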
# Target sequence (P21728 whole entry, looked up): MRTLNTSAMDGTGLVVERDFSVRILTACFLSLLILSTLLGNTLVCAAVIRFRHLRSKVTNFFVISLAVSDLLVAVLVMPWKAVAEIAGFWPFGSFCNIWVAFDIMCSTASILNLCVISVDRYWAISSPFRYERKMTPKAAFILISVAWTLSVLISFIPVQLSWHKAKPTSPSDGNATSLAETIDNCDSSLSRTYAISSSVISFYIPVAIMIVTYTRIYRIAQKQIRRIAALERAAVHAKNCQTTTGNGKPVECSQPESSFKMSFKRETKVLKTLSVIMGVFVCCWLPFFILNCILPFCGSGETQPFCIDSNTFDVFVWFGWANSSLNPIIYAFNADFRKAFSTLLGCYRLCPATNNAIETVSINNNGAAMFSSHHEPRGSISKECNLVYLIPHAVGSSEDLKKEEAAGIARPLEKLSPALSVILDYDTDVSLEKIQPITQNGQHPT
# PostGolgi ctrl: growth of the yeast control strain, post-Golgi counter-screen | efflux-deficient yeast background strain, growth absorbance A615, 16 h | inhibition, % at 10 µM | 5% of 98,000 active
# DAT uptake mod: modulates human dopamine transporter uptake under cocaine. AID 449768. 1.3% of 110,000 active. B-score at 10 µM. LLC-PK1 hDAT cells, [14C]-dopamine uptake with cocaine IC80; actives deviate in either direction. Q01959;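 active = Z score or B-score, a plate-position-corrected score, falls beyond the plate's 99.7% confidence bounds, in either direction; inactive = both scores lie inside the 99.7% bounds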;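 also: scored against the spread of the other compound wells on the same plate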
# PostGolgi yeast: growth inhibition of a yeast mutant, post-Golgi transport screen; post-Golgi transport phenotypic cell assay; inhibition, % at 10 µM; 0.9% of 98,000 active; AID 739;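 also: yeast cells grown in 1536-well plates; yeast grown about 18 h at 30C before absorbance read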
# tolC growth inh: E. coli tolC mutant growth inhibition; E. coli BW25113 tolC mutant growth, OD615; growth inhibition, % at 10 µM (by protocol); 2.2% of 65,000 active; AID 573;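 active = growth inhibition at or above a cutoff equal to the mean over every tested compound plus 3 SD, cut at about 60% in these data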;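 also: growth measured after 20 h incubation at 37 °C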
#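 test system = E. coli BW25113 ΔtolC::kan bacteria | medium = LB with kanamycin 50 µg/mL | signal = OD at 615 nm | schedule = 37 °C, 20 h exposure | evaluation = % inhibition of E. coli growth | compound dosing = one dose of 10 µM final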
# Ecoli WT expand: growth inhibitors of E. coli BW25113 wild type | OD600 absorbance | growth inhibition, % at 100 µM | 0.15% of 98,000 active | AID 710;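 active = growth inhibition above about 50% at one test dose, limit read from the data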;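 also: growth measured after 20 h incubation at 37 °C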
# * hit, by the source's call; . = no result given. Rule as the data show it, unless noted: active = inhibition above about 30%; inactive = the rest.
SMILES,D1 mod,PostGolgi ctrl,DAT uptake mod,PostGolgi yeast,tolC growth inh,Ecoli WT expand
O=C1c2ccccc2C(=O)N1CCc1csc(-c2cccc(F)c2)n1,.,42*,0.24,-5,.,-20
CC(C)N=C(NC#N)SCc1ccc(F)cc1,-0.6,9,-1.1,2,-14,0
Clc1ccc(Nc2nc3ccccc3n3nnnc23)cc1,.,26,-0.051,1,.,-15
O=C(Nc1ccc2snnc2c1)Nc1cccc2ccccc12,.,49*,0.27,6,.,-3
Cn1cc(CC(=O)NCCCN2CCCC2=O)c2ccccc21,-0.087,4,-1.9,4,-10,-1
Cc1ccc(N=C(NO)c2nonc2N)cc1,.,41*,1,-3,.,9
Cc1cc([N+](=O)[O-])ccc1NC(=S)NC(=O)Cc1ccccc1,.,30*,0.16,-8,.,-7
CCc1cccc(CC)c1NC(=O)CN1CC(C)SC1=NC1CCCCC1 (configuration not stated),.,27,0.12,-3,.,8
CCOC(=O)CN1C(=O)Nc2ccc(Br)cc2C1c1ccccc1 (configuration not stated),.,13,-0.024,9,.,2
Cc1ccccc1NC(=O)c1ccc(F)c(S(=O)(=O)N2CCN(c3ccccn3)CC2)c1,-2.2*,13,-0.25,0,36,-6
S=C(Nc1ccccc1)Nc1nc2ccccc2n1CCOc1ccccc1,.,32*,-0.32,-1,.,11
O=C(c1ccco1)N1CCN(C(=O)c2cc3c(=O)oc4ccccc4c3s2)CC1,0.89,11,-0.063,4,-7,3
CC(C)(C)c1ccc(-c2nnc(SCCN3C(=O)c4ccccc4C3=O)o2)cc1,.,33*,2,-3,.,-5
Cn1c(=O)n(Cc2ccc(F)cc2)c(=O)c2c1nc1n2CCCN1Cc1ccccc1,-0.24,45*,0.59,2,13,-8
CCN(C(=O)c1cc2cc3ccc(C)cc3nc2o1)c1ccc(OC)cc1,0.084,17,1.1,7,72*,-15
CSCC[C@@H](Nc1nc(-c2ccccc2)nc2c1oc1ccccc12)C(=O)O,0.3,-3,1.2,6,35,1
c1ccc2c(c1)[nH]c1c(N3CCOCC3)ncnc12,-0.5,7,-0.23,10,0,6
CCC(CC)c1nnc(NC(=O)c2c(-c3ccccc3)noc2C)s1,1.2,7,0.75,-1,79*,-2
CC1CN=C(c2cccn2Cc2ccc(F)cc2Cl)O1 (configuration not stated),-0.045,32*,-0.1,11,2,6
Cc1noc(C)c1CSc1nnc(-c2ccncc2)n1-c1cccc(Cl)c1C,-0.21,-3,0.1,-5,2,0
CSc1cc(-c2ccc(Cl)cc2)c(C(=O)NN)s1,.,2,3.2*,18,.,5
Cc1cc(C)cc(NC(=S)NC(=O)CCN2C(=O)c3ccccc3C2=O)c1,.,92*,-1.6,87*,.,11
O=C(Nc1cccnc1)c1ccc2snnc2c1,1.1,7,-0.57,-3,1,-6
C=CCNC(=S)NNC(=O)c1ccc(OCCC)cc1,.,.,0.72,.,.,.
COCCn1c(SCC(=O)N2CC(=O)Nc3ccccc32)nnc1-c1ccoc1C,.,.,0.58,.,.,.
SMILES,D1 mod,PostGolgi ctrl,DAT uptake mod,PostGolgi yeast,tolC growth inh,Ecoli WT expand
O=C(Nc1c(F)c(F)c(F)c(F)c1F)C1CCCCC1,-0.6,2,-0.4,-8,-11,8
Cc1sc2c(c1C)CN(Cc1ccco1)CN2C(=O)c1ccccc1,.,.,.,.,14,.
CCc1ccc(NC(=O)CCNS(=O)(=O)c2cccc3nsnc23)cc1,.,-5,0.26,6,.,21
O=C(NC1CC2CCCC(C1)N2Cc1ccco1)NC12CC3CC(CC(C3)C1)C2 (configuration not stated),2.1,8,-7.4*,-4,-4,2
Cc1ccc(C(=O)C(C)OC(=O)c2n[nH]c(=O)c3ccccc23)cc1 (configuration not stated),.,5,0.36,-3,.,9
C(=C\c1ccccc1)/CN1CCN(c2ncnc3c2oc2ccccc23)CC1,-1.6,31*,-1.4,21,100*,-6
Cc1ccc(-c2noc(CSc3nnc(-c4ccncc4)n3-c3ccc(C)cc3)n2)cc1,.,17,2,-5,.,-4
O=C(Nc1ccccc1)c1ccc(S(=O)(=O)N2CCCCC2)cc1,0.56,5,0.63,-4,0,-11
CCCCCOc1ccc(C2C(C(C)=O)=C(C)Nc3ncnn32)cc1OC (configuration not stated),1.9,-7,.,-2,-8,-14
Cc1ccc(N2C(=O)C(O)(C(F)(F)F)C3=C2CC(C)(C)CC3=O)cc1C (configuration not stated),.,-7,-0.35,0,.,-1
Cc1cc(C)n(C(=O)c2ccc(NC(=O)C3COc4ccccc4O3)cc2)n1 (configuration not stated),0.016,33*,0.38,-18,42,-16
O=C(NC1CCCCC1)NC1CC2CCC(C1)N2Cc1nnnn1Cc1ccc2c(c1)OCO2 (configuration not stated),.,14,.,7,.,10
COc1ccc(N2CCN(C(c3cccs3)c3nnnn3C3CCCC3)CC2)cc1 (configuration not stated),0.19,78*,-1.3,13,25,-7
CCc1cc2c(=O)c(Oc3ccccc3F)c(C)oc2c(CN(C)C)c1O,-0.067,-2,0.39,51*,-6,6
O=C(Cn1nnc(-c2ccc(CN3CCOCC3)cc2)n1)Nc1nc(-c2ccccc2)cs1,0.44,7,-9.6*,-4,21,5
O=C(c1ccc(COc2c(F)c(F)cc(F)c2F)o1)N1CCN(c2ccc(Cl)cc2)CC1,0.44,15,0.04,-3,62*,-7
Cc1ccc(C)c(N2CCN(Cc3nnnn3C3CCCCC3)CC2)c1,-0.016,38*,0.74,18,35,-11
CCOc1ccc(OCC)c(NC(=O)CSc2nc3c(c(=O)n(C)c(=O)n3C)n2C)c1,0.031,.,.,.,2,.
Cc1ccc(Cl)cc1N1CCN(C(=O)c2cc3c(=O)n(C)c4ccccc4c3n2C)CC1,-4*,45*,0.93,-8,17,-3
CC1CCCC(C)N1C(=O)CSc1nnnn1-c1cccc2c1CCCC2 (configuration not stated),.,2,0.69,0,.,3
COc1ccc(NC(=O)CN2C(=O)C(C)Oc3ccccc32)cc1 (configuration not stated),0.049,-4,-0.52,0,-16,-13
COc1cccc(NC(=O)CCN2CCN(c3ccccc3F)CC2)c1,-0.19,12,0.0096,0,3,12
COc1ccc2nc(SCC(=O)NC(C)(C)C)[nH]c2c1,-2.1*,10,0.0081,1,-4,6
CCN(CC)CCNc1c2c(c(C#N)c3nc4ccccc4n13)CCCC2,.,46*,-1.2,22,.,-4
Clc1ccc(CSc2nnc(-c3ccncc3)o2)c(Cl)c1,0.028,16,-0.39,0,9,-5
Cc1ccc(SCCC(=O)NCCSCc2ccccc2C)cc1,.,54*,2,7,.,-15
COCCN1C(=O)N[C@@H](CCc2ccccc2)[C@H](C(=O)OC)[C@H]1C,.,.,0.13,.,.,.

# Assay outcomes deposited in PubChem BioAssay by several laboratories.
